Data published in ChEMBL document CHEMBL1130391, “Novel agonists of 5HT2C receptors. Synthesis and biological evaluation of substituted 2-(indol-1-yl)-1-methylethylamines and 2-(indeno[1,2-b]pyrrol-1-yl)-1-methylethylamines. Improved therapeutics for obsessive compulsive disorder” (J Med Chem, 1997).
pEC50, pKi: −log10 of the molar value.

Key:
[1] = biological target: 5-hydroxytryptamine receptor 2A (Homo sapiens, UniProt P28223); assay: Binding affinity against human 5-hydroxytryptamine 2A receptor using displacement of [3H]5-HT
Chain of 5-hydroxytryptamine receptor 2A (P28223 whole entry): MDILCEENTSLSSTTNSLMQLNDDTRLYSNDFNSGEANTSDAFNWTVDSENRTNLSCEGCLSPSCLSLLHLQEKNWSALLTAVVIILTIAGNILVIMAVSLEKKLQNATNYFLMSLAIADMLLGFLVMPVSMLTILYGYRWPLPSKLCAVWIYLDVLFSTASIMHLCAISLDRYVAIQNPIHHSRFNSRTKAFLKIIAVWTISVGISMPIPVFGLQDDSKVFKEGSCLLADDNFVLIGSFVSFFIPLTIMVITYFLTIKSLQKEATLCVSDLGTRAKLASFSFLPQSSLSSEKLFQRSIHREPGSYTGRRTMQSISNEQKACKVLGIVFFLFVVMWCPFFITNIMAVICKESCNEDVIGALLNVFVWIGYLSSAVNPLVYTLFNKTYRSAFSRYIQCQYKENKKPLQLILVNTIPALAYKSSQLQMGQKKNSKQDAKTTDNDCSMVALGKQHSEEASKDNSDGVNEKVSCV

[2] = biological target: T1, 5-hydroxytryptamine receptor 2C (Homo sapiens, UniProt P28335); assay: Binding affinity against human 5-hydroxytryptamine 2C receptor using displacement of [3H]DOB
T1 sequence (P28335 whole entry): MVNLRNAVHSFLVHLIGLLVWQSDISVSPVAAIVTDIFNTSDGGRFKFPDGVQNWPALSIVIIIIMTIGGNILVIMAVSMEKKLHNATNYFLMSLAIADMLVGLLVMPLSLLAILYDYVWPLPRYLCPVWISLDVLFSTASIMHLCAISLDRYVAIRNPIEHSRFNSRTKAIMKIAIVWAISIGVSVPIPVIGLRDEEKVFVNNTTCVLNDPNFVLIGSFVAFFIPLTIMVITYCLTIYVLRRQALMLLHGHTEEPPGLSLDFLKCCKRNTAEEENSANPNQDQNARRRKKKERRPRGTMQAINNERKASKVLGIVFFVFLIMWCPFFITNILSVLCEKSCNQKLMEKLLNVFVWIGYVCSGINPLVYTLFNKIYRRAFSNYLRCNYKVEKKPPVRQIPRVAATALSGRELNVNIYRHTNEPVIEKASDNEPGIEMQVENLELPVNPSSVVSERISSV

[3] = biological target: T2, 5-hydroxytryptamine receptor 2C (Rattus norvegicus) (UniProt P08909); assay: Intrinsic 5-HT 2c receptor activity as induced IP3 turnover in vitro in rat choroid plexus; type: functional, tissue-based
T2 sequence (whole entry): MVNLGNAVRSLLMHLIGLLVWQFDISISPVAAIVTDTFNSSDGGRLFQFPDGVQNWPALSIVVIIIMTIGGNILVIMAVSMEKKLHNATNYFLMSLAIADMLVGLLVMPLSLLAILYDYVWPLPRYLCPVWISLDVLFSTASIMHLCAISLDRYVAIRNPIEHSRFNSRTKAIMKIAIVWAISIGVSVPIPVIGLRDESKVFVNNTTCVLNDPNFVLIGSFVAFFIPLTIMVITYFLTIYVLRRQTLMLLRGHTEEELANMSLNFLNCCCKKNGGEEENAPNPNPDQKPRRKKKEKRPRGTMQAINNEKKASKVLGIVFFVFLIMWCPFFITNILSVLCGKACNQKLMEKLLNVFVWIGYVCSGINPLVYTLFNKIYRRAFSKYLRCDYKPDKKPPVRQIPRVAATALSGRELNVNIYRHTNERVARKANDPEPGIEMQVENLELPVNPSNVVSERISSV
Procedure, shortened: (§1)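 Rat choroid plexus preloaded with [³H]myoinositol for 1 h at 37 °C in oxygenated Krebs. LiCl 10 mM and pargyline 10 µM added, then compound 10 min later. Six concentrations, top 0.1 mM, incubated 0.5 h at 37 °C. Stopped with HClO₄/EDTA, then IP₃ isolated. Three measures per point. Intrinsic activity is the maximum relative to 10 µM 5HT.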

[4] = biological target: T3, 5-hydroxytryptamine receptor 2C (Rattus norvegicus, UniProt P08909); assay: Efficacy (pEC50) was evaluated for 5-HT2C receptor-mediated stimulation of IP3 formation in vitro in choroid plexus of the rat; type: functional, tissue-based; procedure, shortened: as §1
T3 sequence (P08909 whole entry): T2 sequence (whole entry)

[5] = biological target: T2, 5-hydroxytryptamine receptor 2C (Rattus norvegicus); assay: Induction of penile erection in rats following p.o. administration, indicative of 5-HT 2c receptor activation; type: functional, organism-based
Procedure, shortened: (§2)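 Male erection counts in RORO rats, 8 per dose, over 45 min. Drug is given in 0.3% Tween-80 in saline, sc at 5 mL/kg or orally at 10 mL/kg. Vehicle controls are included, and doses are expressed as salt weight. ED₅₀ by probit analysis, or the approximate dose at which half the rats respond.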

[6] = biological target: T2, 5-hydroxytryptamine receptor 2C (Rattus norvegicus); assay: Induction of penile erection in rats after subcutaneous administration, indicative of 5-HT 2c receptor activation; type: functional, organism-based; procedure, shortened: as §2
Rattus norvegicus [7] = assay: Compound was tested in schedule induced polydipsia in rats expressed as %maximum suppression at minimum effective dose of 10 mg/kg intraperitoneally; type: functional; details: route intraperitoneal
Rattus norvegicus [8] = assay: Compound was tested in schedule induced polydipsia in rats expressed as %maximum suppression at minimum effective dose of 3 mg/kg intraperitoneally; type: functional; details: route intraperitoneal
Rattus norvegicus [9] = assay: Compound was tested in schedule induced polydipsia in rats expressed as %maximum suppression at minimum effective dose of 1 mg/kg intraperitoneally; type: functional; details: route intraperitoneal

Row | Compound | pKi [1] | pKi [2] | Efficacy [3] | pEC50 [4] | ED50 [5] | ED50 [6] | Max suppression (Rattus norvegicus [7]) | Max suppression (Rattus norvegicus [8]) | Max suppression (Rattus norvegicus [9])
1 | CC(N)Cn1ccc2cc(Br)ccc21 (configuration not stated) | 6.80 | 8.40 | 0.8 | 5.70 | > 30 mg/kg | 4 mg/kg | – | – | –
2 | COc1ccc2c(c1)-c1c(ccn1CC(C)N)C2 (configuration not stated) | 6.90 | 9.00 | 1 | 6.40 | 11 mg/kg | 0.6 mg/kg | -79% | – | –
3 | Cc1ccc2c(c1)-c1c(ccn1CC(C)N)C2(C)C (configuration not stated) | 7.00 | 8.50 | 1 | 6.70 | 10 mg/kg | 0.9 mg/kg | -76% | – | –
4 | CC(N)Cn1ccc2c1-c1cc(F)ccc1C2(C)C (configuration not stated) | 7.50 | 8.30 | 1 | 6.70 | > 30 mg/kg | 2.7 mg/kg | – | – | –
5 | COc1ccc2c(c1)Cc1ccn(CC(C)N)c1-2 (configuration not stated) | 6.40 | 7.90 | 1 | 5.70 | – | > 10 mg/kg | – | – | –
6 | Cc1ccc2ccn(CC(C)N)c2c1 (configuration not stated) | 6.10 | 7.80 | 0.9 | 5.10 | > 30 mg/kg | 3.3 mg/kg | – | – | –
7 | COc1ccc2c(c1)-c1c(ccn1C[C@@H](C)N)C2 | 6.90 | 8.40 | 0.8 | 5.10 | > 30 mg/kg | 2 mg/kg | – | – | –
8 | CC(N)Cn1ccc2c(F)cccc21 (configuration not stated) | 6.80 | 8.10 | 0.7 | 5.90 | – | > 10 mg/kg | – | – | –
9 | CC(N)Cn1ccc2cc(F)ccc21 (configuration not stated) | 6.80 | 8.20 | 1 | 5.80 | 2.7 mg/kg | 1 mg/kg | – | -97% | –
10 | C[C@@H](N)Cn1ccc2cc(F)c(Cl)cc21 | 7.10 | 8.00 | 1 | 5.50 | > 30 mg/kg | 2.1 mg/kg | – | – | –
11 | Cc1cccc2c1ccn2CC(C)N (configuration not stated) | 7.00 | 8.20 | 0.6 | 5.60 | > 30 mg/kg | 3.2 mg/kg | – | – | –
12 | CC(N)Cc1c[nH]c2ccc(F)cc12 (configuration not stated) | 7.20 | 8.00 | 0.9 | 6.80 | 9.9 mg/kg | 0.8 mg/kg | – | – | -96%
13 | C[C@H](N)Cn1ccc2c(Cl)c(F)ccc21 | 7.40 | 8.90 | 1 | 6.50 | > 30 mg/kg | 2.7 mg/kg | – | -97% | –
14 | CC(N)Cn1ccc2c1-c1cc(Cl)ccc1C2 (configuration not stated) | 6.70 | 8.40 | 0.8 | 5.60 | > 30 mg/kg | 2.7 mg/kg | – | – | –
15 | CC(N)Cn1ccc2c1-c1cc(Br)ccc1C2 (configuration not stated) | 7.00 | 8.40 | 1 | 5.60 | – | > 10 mg/kg | – | – | –
16 | COc1ccc2c(c1)-c1c(ccn1C[C@H](C)N)C2 | 6.90 | 9.00 | 1 | 6.60 | 10 mg/kg | 1.2 mg/kg | – | – | -97%
17 | C[C@H](N)Cn1ccc2cc(F)c(F)cc21 | 7.00 | 9.00 | 1 | 6.70 | 10 mg/kg | 0.3 mg/kg | – | -73% | –
18 | CC(N)Cn1ccc2cc(Cl)ccc21 (configuration not stated) | 6.70 | 8.10 | 0.9 | 5.70 | > 30 mg/kg | 2.3 mg/kg | – | – | –
19 | COc1cccc2c1ccn2CC(C)N (configuration not stated) | – | 6.90 | 0.3 | 4.90 | – | > 10 mg/kg | – | – | –
20 | COc1cccc2c1-c1c(ccn1CC(C)N)C2 (configuration not stated) | 6.40 | 7.90 | 0.7 | 5.20 | – | > 10 mg/kg | – | – | –
21 | C[C@@H](N)Cn1ccc2cc(F)c(F)cc21 | 7.00 | 8.40 | 1 | 6.90 | 30 mg/kg | 2.7 mg/kg | – | – | –
22 | COc1ccc2c(c1)-c1c(ccn1CC(C)N)C2(C)C (configuration not stated) | 8.00 | 9.40 | 1 | 7.00 | 10 mg/kg | 0.5 mg/kg | – | – | -75%
23 | Cc1ccc2c(ccn2CC(C)N)c1 (configuration not stated) | 6.10 | 7.20 | 0.9 | 5.60 | – | > 10 mg/kg | – | – | –
24 | CC(N)Cn1ccc2ccc(F)cc21 (configuration not stated) | 6.60 | 8.40 | 1 | 6.20 | > 30 mg/kg | 0.3 mg/kg | – | – | –
25 | CC(N)Cn1ccc2cc(Cl)c(F)cc21 (configuration not stated) | 7.40 | 8.70 | 1 | 6.40 | 15 mg/kg | 1 mg/kg | – | -88% | –
26 | CC(N)Cn1ccc2c1-c1cc(F)ccc1C2 (configuration not stated) | 6.70 | 8.50 | 1 | 6.20 | > 30 mg/kg | 1.5 mg/kg | – | – | –
27 | Cc1ccc2c(c1)-c1c(ccn1CC(C)N)C2 (configuration not stated) | 7.20 | 8.10 | 1 | 6.30 | – | > 10 mg/kg | – | – | –
28 | COc1ccc2c(ccn2CC(C)N)c1 (configuration not stated) | – | 6.10 | 0.3 | 5.00 | – | > 10 mg/kg | – | – | –
